The source of these data is ChEMBL document CHEMBL4339195, “Di-aryl Sulfonamide Motif Adds π-Stacking Bulk in Negative Allosteric Modulators of the NMDA Receptor” (ACS Med Chem Lett, 2019).

pIC50: −log10 of the molar value.

In test [1] the target is T1, Glutamate NMDA receptor; Grin1/Grin2c (Rattus norvegicus) (UniProt P35439+Q00961). Nature of the test: Negative allosteric modulation of recombinant rat GluN1/GluN2C expressed in Xenopus laevis oocytes assessed as inhibition of glutamate/glycine-induced current response at saturated concentration at -40 mV holding potential by two-electrode voltage clamp method relative to glutamate/glycine. It counts as cell-based. Summed up:
(§1)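 Hill fit of the composite concentration-response curve in oocytes, with agonist 100 µM glutamate plus 30 µM glycine. Residual response in saturating compound is either fixed at 0 or fitted. 8-16 oocytes from 2-3 frogs.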

The target in test [2] is T2, Ionotropic glutamate receptor NMDA 1/2D (Rattus norvegicus) (UniProt P35439+Q62645). Nature of the test: Potency index, ratio of NP11999 IC50 to test compound IC50 for negative allosteric modulation of recombinant rat GluN1/GluN2D expressed in Xenopus laevis oocytes assessed as inhibition of glutamate/glycine-induced current response. It counts as cell-based.
The target in test [3] is T1, Glutamate NMDA receptor; Grin1/Grin2c (Rattus norvegicus). Nature of the test: Potency index, ratio of NP11999 IC50 to test compound IC50 for negative allosteric modulation of recombinant rat GluN1/GluN2C expressed in Xenopus laevis oocytes assessed as inhibition of glutamate/glycine-induced current response. It counts as cell-based.
Test [4] concerns the target Glutamate NMDA receptor; Grin1/Grin2c (Rattus norvegicus, UniProt P35439+Q00961). Nature of the test: Negative allosteric modulation of recombinant rat GluN1/GluN2C expressed in Xenopus laevis oocytes assessed as inhibition of glutamate/glycine-induced current response at -40 mV holding potential by two-electrode voltage clamp method. It counts as cell-based. Summed up: (§2)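 Oocytes recorded while the drug is co-applied with a maximally effective 100 µM glutamate plus 30 µM glycine. Response is expressed as percent of the glutamate/glycine control. IC50 comes from a Hill fit to the average composite concentration-response curve. 8-16 oocytes from 2-3 frogs per compound and receptor.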
(In general: In two-electrode clamp one electrode senses voltage and the other passes current.)

The target in test [5] is T2, Ionotropic glutamate receptor NMDA 1/2D (Rattus norvegicus). Kind of test: Negative allosteric modulation of recombinant rat GluN1/GluN2D expressed in Xenopus laevis oocytes assessed as inhibition of glutamate/glycine-induced current response at 30 uM at -40 mV holding potential by two-electrode voltage clamp method relative to glutamate/glycine. It counts as cell-based. To be noted: for residual activity: values are per cent of control. Summed up: as §2

Test [6] has as its target T1, Glutamate NMDA receptor; Grin1/Grin2c (Rattus norvegicus). Kind of test: Negative allosteric modulation of recombinant rat GluN1/GluN2C expressed in Xenopus laevis oocytes assessed as inhibition of glutamate/glycine-induced current response at 30 uM at -40 mV holding potential by two-electrode voltage clamp method relative to glutamate/glycine. It counts as cell-based. The conditions noted are these: for residual activity: values are per cent of control. Summed up:
as §2

In test [7] the target is Ionotropic glutamate receptor NMDA 1/2D (Rattus norvegicus, UniProt P35439+Q62645). Kind of test: Negative allosteric modulation of recombinant rat GluN1/GluN2D expressed in Xenopus laevis oocytes assessed as inhibition of glutamate/glycine-induced current response at -40 mV holding potential by two-electrode voltage clamp method. It counts as cell-based. Summed up: as §2

Test [8] has as its target T2, Ionotropic glutamate receptor NMDA 1/2D (Rattus norvegicus). Kind of test: Negative allosteric modulation of recombinant rat GluN1/GluN2D expressed in Xenopus laevis oocytes assessed as inhibition of glutamate/glycine-induced current response at saturated concentration at -40 mV holding potential by two-electrode voltage clamp method relative to glutamate/glycine. It counts as cell-based. Summed up: as §1

The target in test [9] is Glutamate NMDA receptor; Grin1/Grin2a (Rattus norvegicus) (UniProt P35439+Q00959). Kind of test: Negative allosteric modulation of recombinant rat GluN1/GluN2A expressed in Xenopus laevis oocytes assessed as residual glutamate/glycine-induced current response at 30 uM at -40 mV holding potential by two-electrode voltage clamp method relative to glutamate/glycine.
Test [10] addresses T2, Ionotropic glutamate receptor NMDA 1/2D (Rattus norvegicus). Nature of the test: Negative allosteric modulation of recombinant rat GluN1/GluN2D expressed in Xenopus laevis oocytes assessed as residual glutamate/glycine-induced current response at 10 uM at -40 mV holding potential by two-electrode voltage clamp method relative to glutamate/glycine.
The target of test [11] is T1, Glutamate NMDA receptor; Grin1/Grin2c (Rattus norvegicus). Nature of the test: Negative allosteric modulation of recombinant rat GluN1/GluN2C expressed in Xenopus laevis oocytes assessed as remaining glutamate/glycine-induced current response at 10 uM at -40 mV holding potential by two-electrode voltage clamp method relative to glutamate/glycine.

Turning to `CCN(CC)C(=O)Oc1ccc(C(=O)Nc2cccc(CCNS(=O)(=O)c3cccnc3)c2)cc1`, the inhibition in [1] and in test [8] was 0% each time. Further, the Ratio IC50 in test [2] and in test [3] was under 6 in each case. In addition, the pIC50 was 5.49 in test [4] and 5.57 in test [7]. Moreover, the residual activity in test [5] was found to be 8.6%; in test [6] it was 8.5%.
For the molecule `CCN(CC)C(=O)Oc1ccc(C(=O)Nc2cccc(CCNC(=O)c3ccccc3)c2)cc1`, the figures for the residual activity in [9], in [5] and in [6] were 82%, 49% and 56%, respectively. For the same molecule, the pIC50 in test [4] is 4.43; in test [7] it was 4.54.
`CCN(CC)C(=O)Oc1ccc(C(=O)Nc2cccc(CNS(=O)(=O)c3cccnc3)c2)cc1`: the inhibition in [1] and in test [8] was 0% in each case. The pIC50 is 4.47 in [4] and 4.64 in test [7]. Besides, the residual activity was found to be 42% in test [5] and 52% in test [6].
Turning to `CCN(CC)C(=O)Oc1ccc(C(=O)Nc2ccc(C(=O)Nc3ccccc3)cc2)cc1`, in test [7], the pIC50 is under 4.00.
The same measure, in the same setting: as for `CCN(CC)C(=O)Oc1ccc(C(=O)Nc2cccc(C(=O)Nc3ccccc3)c2)cc1`, the figure is 5.10.
For `CCN(CC)C(=O)Oc1ccc(C(=O)Nc2ccc(CCNS(=O)(=O)c3cccnc3)cc2)cc1`, the inhibition in test [1] and in test [8] was 0% each time. For the same molecule, the pIC50 in [4] is 4.92; in test [7] it was 5.29. The values for the residual activity in test [5] and in [6] were 26% and 37%, respectively.
For `CCN(CC)C(=O)Oc1ccc(C(=O)Nc2ccccc2)cc1`, the residual activity in test [10] was 37%; in [11], 49%. Besides, the pIC50 in test [4] is 5.07; in test [7] it was 5.22 to 5.24.
As to `CCN(CC)C(=O)Oc1ccc(C(=O)Nc2ccc(CNS(=O)(=O)c3cccnc3)cc2)cc1`, the inhibition in test [1] and in test [8] was 0% throughout. The results for the pIC50 in test [4] and in test [7] were 4.46 and 4.62, respectively. Further, the values for the residual activity in test [5] and in [6] were 45% and 58%, respectively.
For `CCN(CC)C(=O)Oc1ccc(C(=O)Nc2ccc(CNS(=O)(=O)c3ccccc3)cc2)cc1`, the inhibition is 41% in [1] and 27% in test [8]. The pIC50 was 4.66 in [4] and 5.00 in test [7]. In addition, the residual activity in test [5] was found to be 20%; in test [6] it was 42%.
Take `CCN(CC)C(=O)Oc1ccc(C(=O)Nc2cccc(CCNS(=O)(=O)c3ccc(F)c(Cl)c3)c2)cc1`: the inhibition in test [1] and in test [8] was 0% in each case. Also, the Ratio IC50 in [2] and in [3] was under 6 each time. The pIC50 in test [4] was 5.62; in [7], 5.89. For the same molecule, the residual activity in test [5] stood at 28%; in test [6] it was 41%.
With `CCN(CC)C(=O)Oc1ccc(C(=O)Nc2ccc(CCNS(=O)(=O)c3ccccc3)cc2)cc1`, the inhibition came to 0% in [1], 33% in test [5], 23% in test [6] and 0% in test [8].
On to `CCN(CC)C(=O)Oc1ccc(C(=O)Nc2cccc(CNS(=O)(=O)c3ccccc3)c2)cc1`, for which the inhibition in test [1] and in test [8] was 0% each time. Moreover, the pIC50 in test [4] is 4.35; in test [7] it was 4.54. The residual activity in test [5] was 46%; in test [6], 60%.
`O=C(NCc1ccc(C(=O)NNC(=O)c2ccccc2)cc1)c1ccc(F)c(Cl)c1`: the residual activity in test [9] came to 102%.
On to `CCN(CC)C(=O)Oc1ccc(C(=O)Nc2ccc(CCNS(=O)(=O)c3ccc(F)c(Cl)c3)cc2)cc1`, for which the inhibition in test [1] is 0%; in [5], 26%; in [6], 21%; in test [8] it was 0%.

By inhibition is commonly meant how much of the control response was suppressed. As usually defined, the pIC50 is the IC50 on a negative log10 scale, so that one unit is a factor of ten.
